This is an account of results in ChEMBL document CHEMBL1124562, “(3-Amino-2-oxoalkyl)phosphonic acids and their analogues as novel inhibitors of D-alanine:D-alanine ligase” (J Med Chem, 1989).

Test [1] can be described thus: Inhibition of DAla-DAla Ligase by the compound. Details: species or system Enterococcus faecalis. The essentials:
(§1)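 Enzyme was a 50% ammonium sulphate fraction from sonicated Streptococcus faecalis ATCC 8043 extract (0.38 units/mg). Inhibitor was preincubated 40 min at room temperature with enzyme, 0.008 M MgCl2, 0.01 M KCl and 0.05 M Tris-Cl pH 7.9. Then 0.005 M ATP and 0.005 M (14C-1)-D-alanine were added and the mix held 30 min at 37 °C. Radiolabelled product was resolved by silica TLC and integrated.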

The subject of test [2] is Enterococcus faecalis. The test is described as follows: Percent inhibition of DAla-DAla Ligase at 10e -3 M of the compound. The essentials:
as §1

For test [3], the system named is Enterococcus faecalis. The test is described as follows: Percent inhibition of DAla-DAla Ligase at 10e-3 M of the compound. The procedure, abridged:
as §1

Test [4] relates to Enterococcus faecalis. The test is described as follows: Percent inhibition of D-Alanine-D-Alanine Ligase at 10e-3 M of the compound. The essentials:
as §1

Test [5] in a line: Inhibition of DAla-DAla Ligase at 10e -3 M of the compound. On the set-up: species or system Enterococcus faecalis. The procedure, abridged:
as §1

A short description of test [6]: Inhibition of D-Alanine-D-Alanine Ligase Ligase by the compound. Details: species or system Enterococcus faecalis. The procedure, abridged:
as §1

For orientation: Ki means the dissociation constant of the complex between target and ligand, obtained from inhibition or displacement. Lower therefore signals tighter binding. A word on the inhibition: it is the drop in the measured response relative to a control, in per cent. Low values mean a response near the control, high ones a response far below the control. As for `C[C@@H](N)C(=O)NP(=O)(O)O`, in test [1], the Ki is 50 µM. The inhibition in the test on Enterococcus faecalis [2] came out at 85%.

Turning to `C[C@@H](N)C(=O)CP(=O)(O)O`, the inhibition in the test on Enterococcus faecalis [3] turned out to be 71%. In test [1], the inhibition constant (Ki) is 510 µM.

`C[C@@H](N)C(O)C(O)P(=O)(O)O` (some centres undefined) yielded an inhibition in the test with Enterococcus faecalis [4] of 32%.

In the test with Enterococcus faecalis [4], `C[C@@H](N)C(O)CP(=O)(O)O` (some centres undefined) yielded an inhibition of 25%.

`C[C@@H](N)C(=O)CCP(=O)(O)O` showed an inhibition in the test on Enterococcus faecalis [4] of 10%.

In turn, `C[C@@H](N)/C=C/P(=O)(O)O` yielded an inhibition with Enterococcus faecalis [2] of 24%.

Compound `N[C@@H]1CONC1=O` [CYCLOSERINE] came in with a Ki in test [1] of 250 µM.

The term IC50 denotes the concentration that inhibits the measured activity by half. Higher therefore signals weaker potency in that assay. With `C[C@@H](N)P(=O)(O)O`, the half-maximal inhibitory concentration (IC50) in test [5] was 930 µM.

Turning to `C[C@H](N)C(=O)CP(=O)(O)O`, in the test on Enterococcus faecalis [4], the inhibition came to 14%.

In turn, `NC(CCC(=O)CP(=O)(O)O)C(=O)O` (centres undefined) came in with a Ki in test [6] of 500 µM.

`CC[C@@H](N)C(=O)CP(=O)(O)O`: the inhibition in the test with Enterococcus faecalis [4] was 26%.

`CC(C(=O)[C@@H](C)N)P(=O)(O)O` (some centres undefined) showed an inhibition in the test on Enterococcus faecalis [4] of 18%.
